Source: ChEMBL document CHEMBL4342411, “Novel multitarget 5-arylidenehydantoins with arylpiperazinealkyl fragment: Pharmacological evaluation and investigation of cytotoxicity and metabolic stability” (Bioorg Med Chem, 2019)

Key:
[1] = target: 5-hydroxytryptamine receptor 6 (Homo sapiens) (UniProt P50406); test: Displacement of [3H]-LSD from human recombinant 5-HT6 receptor expressed in CHO cells at 10^-6 M incubated for 60 mins by microbeta2 scintillation counter relative to control; type: cell-based
Chain of 5-hydroxytryptamine receptor 6 (Homo sapiens) (P50406 whole entry): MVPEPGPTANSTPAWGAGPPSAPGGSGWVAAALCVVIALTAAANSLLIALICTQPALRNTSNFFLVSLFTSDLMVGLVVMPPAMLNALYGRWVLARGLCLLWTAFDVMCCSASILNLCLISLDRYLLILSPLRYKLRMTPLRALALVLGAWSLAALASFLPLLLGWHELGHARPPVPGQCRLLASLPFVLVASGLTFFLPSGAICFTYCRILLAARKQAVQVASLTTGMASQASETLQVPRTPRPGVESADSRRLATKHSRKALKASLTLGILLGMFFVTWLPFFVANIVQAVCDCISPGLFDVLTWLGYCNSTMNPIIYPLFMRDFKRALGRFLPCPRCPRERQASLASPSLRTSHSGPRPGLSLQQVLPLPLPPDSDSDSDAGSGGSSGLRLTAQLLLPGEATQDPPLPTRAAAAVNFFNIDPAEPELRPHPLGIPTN
Procedure, shortened: (§1)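 Radioligand displacement from recombinant human receptor membranes, tested at two final concentrations (10^-6 and 10^-7 M), with scintillation counting. Results were expressed as percent inhibition of specific binding.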

[2] = target: 3',5'-cyclic-AMP phosphodiesterase 4B (Homo sapiens) (UniProt Q07343); test: Inhibition of human recombinant full length N-terminal GST-tagged PDE4B1 expressed in baculovirus infected Sf9 cells at 10^-5 M using cAMP as substrate incubated for 20 mins followed by substrate addition by luciferase assay relative to control
Chain of 3',5'-cyclic-AMP phosphodiesterase 4B (Homo sapiens) (Q07343 whole entry): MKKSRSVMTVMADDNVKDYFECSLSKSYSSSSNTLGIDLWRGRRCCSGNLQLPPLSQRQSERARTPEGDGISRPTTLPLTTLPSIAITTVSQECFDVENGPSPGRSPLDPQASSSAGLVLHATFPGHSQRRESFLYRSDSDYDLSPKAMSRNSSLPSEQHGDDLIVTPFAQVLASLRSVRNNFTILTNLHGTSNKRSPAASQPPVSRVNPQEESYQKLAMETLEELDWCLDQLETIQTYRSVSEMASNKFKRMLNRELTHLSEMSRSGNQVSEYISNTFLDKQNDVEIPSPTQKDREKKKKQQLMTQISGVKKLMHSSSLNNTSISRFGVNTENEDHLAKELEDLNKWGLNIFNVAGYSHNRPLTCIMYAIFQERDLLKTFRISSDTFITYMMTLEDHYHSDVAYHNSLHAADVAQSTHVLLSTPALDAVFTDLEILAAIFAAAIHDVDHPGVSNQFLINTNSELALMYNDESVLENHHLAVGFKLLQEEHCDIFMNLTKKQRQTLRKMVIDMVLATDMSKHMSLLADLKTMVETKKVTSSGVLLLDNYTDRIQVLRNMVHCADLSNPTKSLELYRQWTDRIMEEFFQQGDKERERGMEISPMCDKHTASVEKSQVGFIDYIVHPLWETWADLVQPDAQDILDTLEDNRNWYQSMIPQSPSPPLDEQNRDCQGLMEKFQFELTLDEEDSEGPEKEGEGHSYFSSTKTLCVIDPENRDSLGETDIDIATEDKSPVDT

[3] = target: T1, 5-hydroxytryptamine receptor 1A (Homo sapiens, UniProt P08908); test: Displacement of [3H]-8-OH-DPAT from human recombinant 5-HT1A receptor expressed in HEK293 cells incubated for 60 mins by microbeta2 scintillation counter; type: cell-based
T1 sequence (P08908 whole entry): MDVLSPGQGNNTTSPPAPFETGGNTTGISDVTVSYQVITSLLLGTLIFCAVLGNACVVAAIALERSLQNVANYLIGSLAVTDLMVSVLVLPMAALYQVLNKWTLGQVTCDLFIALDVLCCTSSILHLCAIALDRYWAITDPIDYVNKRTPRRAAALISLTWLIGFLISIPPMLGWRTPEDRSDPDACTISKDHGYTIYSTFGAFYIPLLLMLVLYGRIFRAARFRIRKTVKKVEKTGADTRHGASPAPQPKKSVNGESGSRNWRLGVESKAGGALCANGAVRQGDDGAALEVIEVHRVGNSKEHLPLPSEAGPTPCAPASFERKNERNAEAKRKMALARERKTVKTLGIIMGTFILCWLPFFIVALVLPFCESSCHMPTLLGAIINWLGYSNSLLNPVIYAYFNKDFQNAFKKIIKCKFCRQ

[4] = target: T2, 5-hydroxytryptamine receptor 7 (Homo sapiens, UniProt P34969); test: biochemical; type: cell-based, CHO
T2 sequence (P34969 whole entry): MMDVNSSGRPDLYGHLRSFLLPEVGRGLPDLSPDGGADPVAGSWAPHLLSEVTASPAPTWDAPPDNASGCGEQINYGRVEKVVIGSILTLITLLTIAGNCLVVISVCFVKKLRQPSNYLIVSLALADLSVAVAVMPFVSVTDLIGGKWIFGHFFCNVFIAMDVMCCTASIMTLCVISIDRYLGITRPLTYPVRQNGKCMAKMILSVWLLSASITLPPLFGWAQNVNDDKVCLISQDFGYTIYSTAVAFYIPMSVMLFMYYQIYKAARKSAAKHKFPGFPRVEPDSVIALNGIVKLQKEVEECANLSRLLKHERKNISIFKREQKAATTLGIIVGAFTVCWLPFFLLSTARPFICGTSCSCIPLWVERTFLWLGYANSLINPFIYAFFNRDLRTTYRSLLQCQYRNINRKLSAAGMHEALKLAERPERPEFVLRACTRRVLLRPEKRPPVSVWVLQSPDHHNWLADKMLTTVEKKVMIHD

[5] = target: 5-hydroxytryptamine receptor 6 (Homo sapiens) (UniProt P50406); test: Displacement of [3H]-LSD from human recombinant 5-HT6 receptor expressed in CHO cells at 10^-7 M incubated for 60 mins by microbeta2 scintillation counter relative to control; type: cell-based; procedure, shortened: as §1
[6] = target: 5-hydroxytryptamine receptor 2A (Homo sapiens) (UniProt P28223); settings: HEK293, at 1 µM
Chain of 5-hydroxytryptamine receptor 2A (Homo sapiens) (P28223 whole entry): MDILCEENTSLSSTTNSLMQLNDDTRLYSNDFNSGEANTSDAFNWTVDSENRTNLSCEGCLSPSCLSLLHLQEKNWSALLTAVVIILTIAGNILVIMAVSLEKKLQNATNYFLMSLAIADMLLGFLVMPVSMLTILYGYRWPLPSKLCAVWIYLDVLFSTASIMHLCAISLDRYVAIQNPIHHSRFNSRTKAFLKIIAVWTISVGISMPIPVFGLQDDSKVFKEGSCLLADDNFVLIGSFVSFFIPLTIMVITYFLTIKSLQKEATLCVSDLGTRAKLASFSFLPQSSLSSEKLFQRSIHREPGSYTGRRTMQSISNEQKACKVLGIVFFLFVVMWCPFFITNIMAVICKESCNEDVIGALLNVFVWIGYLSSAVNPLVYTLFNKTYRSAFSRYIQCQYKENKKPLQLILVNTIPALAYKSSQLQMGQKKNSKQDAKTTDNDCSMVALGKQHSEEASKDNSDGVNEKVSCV

[7] = target: 5-hydroxytryptamine receptor 2A (Homo sapiens) (UniProt P28223); settings: HEK293, at 0.1 µM
[8] = system: SW480; test: Cytotoxicity against human SW480 cells assessed as growth inhibition measured after 72 hrs by MTT assay; type: functional, cell-based; settings: SW480, 72 h
Procedure, shortened: (§2)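 Cells were seeded at 1 × 10^4 per well: SW480 in MEM, PC3 in RPMI 1640, HaCaT in DMEM high glucose, each with 10% FBS. Compounds were added at 10–140 µM and incubated for 72 h. MTT was then added at 0.5 mg/mL in serum-free medium for 4 h at 37 °C. Formazan was dissolved in DMSO/isopropanol (1:1) and read at 570 nm. IC50 was given in µM; untreated cells served as control.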

[9] = system: PC-3; test: Cytotoxicity against human PC3 cells assessed as growth inhibition measured after 72 hrs by MTT assay; type: functional, cell-based; settings: PC-3, 72 h; procedure, shortened: as §2
[10] = system: HaCaT; test: Cytotoxicity against human HaCaT cells assessed as growth inhibition measured after 72 hrs by MTT assay; type: cell-based; procedure, shortened: as §2
[11] = target: T3, 5-hydroxytryptamine receptor 1A (Homo sapiens) (UniProt P08908); test: Agonist activity at human recombinant 5-HT1A receptor expressed in CHOK1 cells measured after 1 hr by microbeta2 scintillation counter relative to control; type: cell-based
T3 sequence (whole entry): T1 sequence (P08908 whole entry)
Procedure, shortened: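 Aequorin Ca2+ assay in CHO-K1 cells coexpressing mitochondrial aequorin, human 5-HT1A and Gα16. Thawed cells were loaded with coelenterazine h (5 μM final) for 16 h at 16 °C in the dark with agitation, then diluted to 5000 cells/ml. After 1 h they were injected onto the compounds (8–10 concentrations) and luminescence was recorded for 30 s.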

[12] = target: T3, 5-hydroxytryptamine receptor 1A (Homo sapiens); test: Antagonist activity at human recombinant 5-HT1A receptor expressed in CHOK1 cells incubated for 25 mins followed by addition of […] by microbeta2 scintillation counter relative to control; type: cell-based
Procedure, shortened: (§3)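 Aequorin Ca2+ assay in antagonist mode in CHO-K1 cells expressing human 5-HT1A, Gα16 and mitochondrial aequorin, loaded with 5 μM coelenterazine h. Cells were injected onto the compounds (8–10 concentrations) and incubated for 25 min.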

[13] = target: T2, 5-hydroxytryptamine receptor 7; test: Agonist activity at human recombinant 5-HT7 receptor expressed in CHOK1 cells by LANCE TR-FRET assay relative to control; type: cell-based
Procedure, shortened: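 cAMP assay in CHO-K1 cells expressing human 5-HT7 […], at 2x10^5 cells/ml in HBSS with 5 mM HEPES, IBMX and 0.1% BSA, pH 7.4. Cells were stimulated with the compounds (8 concentrations) for 60 min at room temperature. cAMP was read by LANCE Ultra TR-FRET after 1 h with tracer and antibody. EC50 was obtained by nonlinear regression.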

[14] = target: T2, 5-hydroxytryptamine receptor 7; test: Antagonist activity at human recombinant 5-HT7 receptor expressed in CHOK1 cells measured after 60 mins in the presence of serotonin by LANCE TR-FRET assay relative to control; type: cell-based
[15] = target: T3, 5-hydroxytryptamine receptor 1A (Homo sapiens); test: Antagonist activity at human recombinant 5-HT1A receptor expressed in CHOK1 cells assessed as equilibrium binding constant incubated for 25 mins followed by addition of methiothepin by microbeta2 scintillation counter; type: cell-based; settings: in the assay text read “serotonin” for “methiothepin”; procedure, shortened: as §3
[16] = target: T2, 5-hydroxytryptamine receptor 7; test: Antagonist activity at human recombinant 5-HT7 receptor expressed in CHOK1 cells assessed as equilibrium binding constant measured after 60 mins in the presence of serotonin by LANCE TR-FRET assay; type: cell-based
[17] = target: T1, 5-hydroxytryptamine receptor 1A; test: Antagonist activity at human recombinant 5-HT1A receptor expressed in CHOK1 cells incubated for 25 mins followed by addition of methiothepin by microbeta2 scintillation counter; type: cell-based; procedure, shortened: as §3
[18] = target: T2, 5-hydroxytryptamine receptor 7; test: Antagonist activity at human recombinant 5-HT7 receptor expressed in CHOK1 cells measured after 60 mins in the presence of serotonin by LANCE TR-FRET assay; type: cell-based
[19] = Selectivity index, ratio of IC50 for human HaCaT cells to IC50 for human SW480 cells
[20] = Selectivity index, ratio of IC50 for human HaCaT cells for human PC3 cells; type: toxicity; settings: HaCaT cells versus PC3 cells, read-out: Ratio IC50
[21] = system: Mus musculus; test: Antidepressant activity in Swiss albino mouse assessed as decrease in immobility time at 0.625 to 2.5 mg/kg, ip measured after 60 mins by forced swim test relative to control; type: functional; parameters: scale not given: the % may be the effect or the level left
Procedure, shortened: (§4)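 Male Swiss albino mice (22–26 g), 7–10 per dose, were dosed ip in 1% Tween 80 at 10 ml/kg 60 min before the test. In the Porsolt test, each mouse was placed for 6 min in a cylinder with 6 cm of water at 23–25 °C. Immobility was scored over the last 4 min and compared with vehicle controls by ANOVA/Bonferroni.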

[22] = system: Mus musculus; test: Effect on locomotor activity in Swiss albino mouse at 0.625 to 2.5 mg/kg, ip; type: ADME, organism-based; settings: in vivo
Procedure, shortened: (§5)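 Male Swiss albino mice were dosed ip in 1% Tween 80 at 10 ml/kg 60 min before testing. Each mouse was placed individually in a cage in a photobeam activity monitor. Ambulation crossings were counted from 2 to 6 min.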

[23] = Metabolic stability in mouse liver microsomes assessed as metabolite formation measured after 30 mins in the presence of NADPH by LC-MS/MS analysis; type: ADME, Microsome; settings: 0.5 h
Procedure, shortened: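 Compound (20 µM final) was preincubated with mouse liver microsomes (0.4 mg/mL) in 100 mM potassium phosphate, pH 7.4, at 37 °C for 15 min. The reaction was started with an NADPH-regenerating system and sampled at 5, 15 and 30 min. Levallorphan internal standard was added, the reaction was stopped with perchloric acid, and samples were analysed by LC-MS/MS. No-NADPH incubations served as negative controls.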

[24] = in vitro; settings: CD1, mouse, liver microsomes
[25] = in vitro; settings: CD1, mouse, liver microsomes; remark: listed apart in the source
[26] = system: Mus musculus; test: Antidepressant activity in Swiss albino mouse assessed as decrease in immobility time at 0.625 mg/kg, ip measured after 60 mins by forced swim test relative to control; type: functional; parameters: scale not given: the % may be the effect or the level left; procedure, shortened: as §4
[27] = system: Mus musculus; test: Effect on locomotor activity in Swiss albino mouse at 0.625 mg/kg, ip; type: ADME, organism-based; settings: in vivo; procedure, shortened: as §5
[28] = in the assay text read “serotonin” for “methiothepin”, read-out: IC50

SMILES | inhibition [1] | inhibition [2] | Ki [3] | Ki [4] | inhibition [5] | inhibition [6] | inhibition [7] | IC50 [8] | IC50 [9] | IC50 [10] | Emax [14] | further results
COc1ccc(/C=C2\NC(=O)N(CCCN3CCN(c4ccccc4OC)CC3)C2=O)cc1OC1CCCC1 | 13% | 3% | 37 nM | 6 nM | 0% | 96% | 44% | – | – | – | – | –
COc1cccc2c1C(=O)c1c(O)c3c(c(O)c1C2=O)C[C@@](O)(C(=O)CO)C[C@@H]3O[C@H]1C[C@H](N)[C@H](O)[C@H](C)O1 [DOXORUBICIN] | – | – | – | – | – | – | – | 290 nM | 590 nM | 235 nM | – | –
COc1ccc(/C=C2\NC(=O)N(CCCCN3CCN(c4ccccc4OC)CC3)C2=O)cc1OC1CCCC1 | 5% | 14% | 1 nM | 1 nM | 0% | 95% | 50% | 185000 nM | 254000 nM | 151000 nM | 33% | Emax [11]: 6%; Emax [12]: 3%; Emax [13]: 14%; Kb [15]: 1.7 nM; Kb [16]: 73 nM; IC50 [17, 28]: 54 nM; IC50 ([17]; read-out: pIC50 (converted)): 61.7 nM; IC50 [18]: 219 nM; Ratio IC50 [19]: 0.81; selectivity ratio [20]: 0.59; Activity [21]: 30%; Activity [22]: Non-Toxic; Drug metabolism [23]: Metabolite_Detected; half-life [24]: 12.8 min; microsomal CLint [25]: 136 µL/min/mg
COc1ccc(/C=C2\NC(=O)N(CCCCN3CCN(c4cccc(Cl)c4Cl)CC3)C2=O)cc1OC1CCCC1 | 34% | 3% | 132 nM | 125 nM | 8% | 90% | 39% | – | – | – | – | –
COc1ccc(/C=C2\NC(=O)N(CCCN3CCN(c4ncccn4)CC3)C2=O)cc1OC | 15% | 1% | 12 nM | 74 nM | 8% | 78% | 23% | – | – | – | – | –
CC1CCN(CC[C@H]2CCCN2S(=O)(=O)c2cccc(O)c2)CC1 | – | – | – | – | – | – | – | – | – | – | 8% | –
COc1ccc(/C=C2\NC(=O)N(CCCCN3CCN(c4cccc(Cl)c4Cl)CC3)C2=O)cc1OC | 82% | 5% | 0.2 nM | 0.8 nM | 6% | 98% | 82% | 255000 nM | 227000 nM | 296000 nM | 37% | Emax [11]: 12%; Emax [12]: 15%; Emax [13]: 13%; Kb [15]: 1.3 nM; Kb [16]: 54.3 nM; IC50 [17, 28]: 39 nM; IC50 [18]: 163 nM; Ratio IC50 [19]: 1.16; selectivity ratio [20]: 1.31; Activity [26]: 27%; Activity [27]: Non-Toxic
COc1ccc(/C=C2\NC(=O)N(CCCN3CCN(c4ncccn4)CC3)C2=O)cc1OC1CCCC1 | 23% | 9% | 85 nM | > 1000 nM | 0% | 89% | 33% | – | – | – | – | –
